Calls of active or inactive are those of the source. The calls are words filed in the database; no cut-off is given here.
Columns and labels:
K562 = experiment: Antiproliferative activity against human K562 cells assessed as growth inhibition after 48 hrs by CellTiter-Glo assay; assay type: functional; details: K562, 48 h
[1] = Antiproliferative activity against human OVCAR5 cells assessed as growth inhibition after 48 hrs by SRB assay; assay type: functional; details: OVCAR-5, 48 h
[2] = target: T1, Receptor-type tyrosine-protein kinase FLT3 (Homo sapiens, UniProt P36888); experiment: Inhibition of human recombinant FLT3 after 1 hr by LanthaScreen assay platform
T1 sequence (P36888 whole entry): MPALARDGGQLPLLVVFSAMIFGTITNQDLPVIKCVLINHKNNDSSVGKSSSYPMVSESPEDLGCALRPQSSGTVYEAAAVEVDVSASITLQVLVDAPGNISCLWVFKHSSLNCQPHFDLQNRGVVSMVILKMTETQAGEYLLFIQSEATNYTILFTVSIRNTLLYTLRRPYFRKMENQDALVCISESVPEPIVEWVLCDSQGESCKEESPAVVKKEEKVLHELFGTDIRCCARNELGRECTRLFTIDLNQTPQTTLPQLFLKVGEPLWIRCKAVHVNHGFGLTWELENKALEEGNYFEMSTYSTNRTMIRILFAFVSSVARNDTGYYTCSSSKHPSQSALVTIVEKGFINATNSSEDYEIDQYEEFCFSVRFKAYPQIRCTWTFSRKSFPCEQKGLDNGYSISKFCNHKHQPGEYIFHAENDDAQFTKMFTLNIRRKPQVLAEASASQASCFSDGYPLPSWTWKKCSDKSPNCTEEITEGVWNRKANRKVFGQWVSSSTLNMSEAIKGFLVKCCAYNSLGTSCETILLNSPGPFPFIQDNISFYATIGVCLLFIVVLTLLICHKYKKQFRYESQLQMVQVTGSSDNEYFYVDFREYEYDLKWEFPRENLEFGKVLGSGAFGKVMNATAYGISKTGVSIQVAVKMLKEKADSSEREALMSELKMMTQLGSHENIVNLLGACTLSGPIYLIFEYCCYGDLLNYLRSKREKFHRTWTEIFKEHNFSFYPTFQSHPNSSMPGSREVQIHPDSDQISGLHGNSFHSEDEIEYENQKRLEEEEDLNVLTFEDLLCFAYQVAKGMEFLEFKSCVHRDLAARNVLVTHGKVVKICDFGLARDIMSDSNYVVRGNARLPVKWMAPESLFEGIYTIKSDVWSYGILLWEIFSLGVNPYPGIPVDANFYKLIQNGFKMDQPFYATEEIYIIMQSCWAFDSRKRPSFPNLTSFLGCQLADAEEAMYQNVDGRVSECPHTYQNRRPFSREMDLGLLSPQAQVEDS
Summary of the method: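 TR-FRET binding format. Recombinant FLT3 incubated 1 h at room temperature with Eu-anti-His antibody, Alexa Fluor 647-labelled kinase tracer 236 and varied compound concentrations. Signal read as the 665/615 nm emission ratio. Values are means ± SD of three independent experiments.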

[3] = target: T2, Tyrosine-protein kinase JAK2 (Homo sapiens, UniProt O60674); experiment: Inhibition of human recombinant JAK2 using Z'LYTETry6 peptide substrate after 1 hr by microplate reader
T2 sequence (O60674 whole entry): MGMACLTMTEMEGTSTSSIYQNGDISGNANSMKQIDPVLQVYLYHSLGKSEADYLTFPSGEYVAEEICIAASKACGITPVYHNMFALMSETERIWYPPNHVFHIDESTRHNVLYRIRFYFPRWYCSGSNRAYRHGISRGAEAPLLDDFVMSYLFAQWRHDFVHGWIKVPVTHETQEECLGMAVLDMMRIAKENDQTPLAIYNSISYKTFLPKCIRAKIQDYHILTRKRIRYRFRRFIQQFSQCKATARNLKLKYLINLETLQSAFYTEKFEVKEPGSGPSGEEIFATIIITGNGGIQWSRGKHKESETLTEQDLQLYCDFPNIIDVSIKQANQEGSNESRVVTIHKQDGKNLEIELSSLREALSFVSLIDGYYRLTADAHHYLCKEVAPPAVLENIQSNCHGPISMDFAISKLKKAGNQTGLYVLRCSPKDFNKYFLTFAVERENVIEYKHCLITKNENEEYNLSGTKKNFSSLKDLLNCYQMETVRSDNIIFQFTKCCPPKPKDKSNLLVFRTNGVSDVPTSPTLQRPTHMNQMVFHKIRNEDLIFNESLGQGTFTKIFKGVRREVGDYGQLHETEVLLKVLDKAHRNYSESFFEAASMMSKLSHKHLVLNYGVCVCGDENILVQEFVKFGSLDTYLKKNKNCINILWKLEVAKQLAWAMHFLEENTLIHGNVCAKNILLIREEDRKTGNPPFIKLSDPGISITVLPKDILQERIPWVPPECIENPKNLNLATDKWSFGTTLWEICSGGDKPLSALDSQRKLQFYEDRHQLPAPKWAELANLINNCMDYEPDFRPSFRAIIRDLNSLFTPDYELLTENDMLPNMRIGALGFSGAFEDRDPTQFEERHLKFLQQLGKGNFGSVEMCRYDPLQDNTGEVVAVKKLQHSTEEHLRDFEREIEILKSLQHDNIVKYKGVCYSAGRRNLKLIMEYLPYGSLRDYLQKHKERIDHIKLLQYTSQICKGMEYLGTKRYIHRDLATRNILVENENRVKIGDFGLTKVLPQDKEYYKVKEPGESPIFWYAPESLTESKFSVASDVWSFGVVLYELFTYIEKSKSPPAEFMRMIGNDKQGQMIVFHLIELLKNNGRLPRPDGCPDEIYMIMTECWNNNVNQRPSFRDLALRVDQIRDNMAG

NCI-H460 = experiment: Antiproliferative activity against human NCI-H460 cells assessed as growth inhibition after 48 hrs by SRB assay; assay type: functional; details: NCI-H460, 48 h
MCF7 = experiment: Antiproliferative activity against human MCF7 cells assessed as growth inhibition after 48 hrs by SRB assay; assay type: functional; details: MCF7, 48 h
HEL = experiment: Antiproliferative activity against human HEL cells assessed as growth inhibition after 48 hrs by CellTiter-Glo assay; assay type: functional
[4] = Antiproliferative activity against human HL60 cells assessed as growth inhibition after 48 hrs by CellTiter-Glo assay; assay type: functional; details: HL-60, 48 h
[5] = Antiproliferative activity against human HCT116 cells assessed as growth inhibition after 48 hrs by SRB assay; assay type: functional; details: HCT-116, 48 h
MDA-MB-435 = experiment: Antiproliferative activity against human MDA-MB-435 cells assessed as growth inhibition after 48 hrs by SRB assay; assay type: functional; details: MDA-MB-435, 48 h
MV4-11 [6] = experiment: Antiproliferative activity against human MV4-11 cells assessed as growth inhibition after 48 hrs by CellTiter-Glo assay; assay type: functional; details: MV4-11, 48 h
Histone deacetylase = experiment: Inhibition of HDAC (unknown origin) using Fluor de Lys substrate after 2 hrs by microplate reader; assay type: protein assay, Homo sapiens
[7] = target: T2, Tyrosine-protein kinase JAK2; experiment: Decrease in JAK2 phosphorylation in human HEL cells at 0.1 to 0.5 uM after 24 hrs by Western blot analysis; assay type: cell-based
Summary of the method: (§1)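 Cells plated at 0.2 × 10⁶ per mL with or without varied compound concentrations, incubated 24 h, then lysed in whole-cell lysis buffer. Total extracts run on SDS-PAGE and western blotted with antibodies to acetyl-histone H3, acetyl-tubulin, tubulin, phospho-FLT3 Y591, phospho-JAK2 Y1007/1008, phospho-STAT5 Y694 and phospho-AKT T308. HRP-labelled secondary antibodies used for detection.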

[8] = target: Receptor-type tyrosine-protein kinase FLT3 (Homo sapiens) (UniProt P36888); details: HEL, 0.1 to 0.5 uM
[9] = target: Histone deacetylase (Homo sapiens) (UniProt Q13547+O15379+Q9UBN7+Q92769+Q9UQL6+Q8WUI4+Q9BY41+Q96DB2+P56524+Q9UKV0+Q969S8); experiment: Induction of HDAC-mediated histone H3 acetylation in human MV4-11 cells after 24 hrs by Western blot analysis; assay type: cell-based; summary of the method: as §1
Tubulin (Homo sapiens) = Tubulin (Homo sapiens) (UniProt P68371+Q9H4B7+P0DPH7+P68366+Q13509+Q71U36+P04350+Q3ZCM7+P07437+P68363+Q9BQE3+Q6PEY2+Q13885+Q9BVA1+Q9BUF5); experiment: Induction of tubulin acetylation in human MV4-11 cells after 24 hrs by Western blot analysis; assay type: cell-based; summary of the method: as §1
MV4-11 [10] = experiment: Inhibition of STAT5 phosphorylation in human MV4-11 cells after 24 hrs by Western blot analysis; assay type: cell-based; summary of the method: as §1
MV4-11 [11] = experiment: Inhibition of AKT phosphorylation in human MV4-11 cells after 24 hrs by Western blot analysis; assay type: cell-based; summary of the method: as §1

| Structure (SMILES) | GI50 (K562) | IC50 [2] | IC50 [3] | GI50 (NCI-H460) | GI50 (MCF7) | GI50 (MDA-MB-435) | GI50 (MV4-11 [6]) | IC50 (Histone deacetylase) | inhibition [7] | inhibition [8] | Activity [9] | Activity (Tubulin (Homo sapiens)) | GI50 [1] | GI50 (HEL) | GI50 [4] | GI50 [5] | inhibition (MV4-11 [10]) | inhibition (MV4-11 [11]) |
| --- | --- | --- | --- | --- | --- | --- | --- | --- | --- | --- | --- | --- | --- | --- | --- | --- | --- | --- |
| O=C(CCCCN1C/C=C/CCOc2cccc(c2)-c2ccnc(n2)Nc2cccc(c2)C1)NO | 2.45 µM | 0.18 µM | 0.293 µM | 1.77 µM | 1.13 µM | 2.72 µM | 0.66 µM | 0.251 µM | – | – | – | – | 1.22 µM | 0.51 µM | 3.03 µM | 1.53 µM | – | – |
| O=C(CCCCC(=O)N1C/C=C/COCc2cccc(c2)-c2ccnc(n2)Nc2cccc(c2)C1)NO | 4.97 µM | 0.221 µM | 0.547 µM | – | – | – | 2.06 µM | 0.402 µM | – | – | – | – | – | 2.94 µM | 4.43 µM | – | – | – |
| O=C(CCCCCCC(=O)N1C/C=C/COCc2cccc(c2)-c2ccnc(n2)Nc2cccc(c2)C1)NO | 4.39 µM | 0.833 µM | 0.684 µM | – | – | – | 1.41 µM | 0.293 µM | – | – | – | – | – | 5.03 µM | 2.87 µM | – | – | – |
| O=C(CCCCCCCC(=O)N1C/C=C/COCc2cccc(c2)-c2ccnc(n2)Nc2cccc(c2)C1)NO | 2.64 µM | 0.272 µM | 0.835 µM | – | – | – | 0.78 µM | 0.334 µM | – | – | – | – | – | 4.78 µM | 1.66 µM | – | – | – |
| O=C(CCCCCN1C/C=C/CCOc2cccc(c2)-c2ccnc(n2)Nc2cccc(c2)C1)NO | 2.32 µM | 0.108 µM | 1.04 µM | 1.6 µM | 1.32 µM | 2.63 µM | 0.53 µM | 0.152 µM | – | – | – | – | 1.42 µM | 2.26 µM | 2.62 µM | 1.33 µM | – | – |
| O=C(CCCCCCC(=O)Nc1ccccc1)NO [VORINOSTAT] | – | > 10 µM | > 10 µM | – | – | – | – | – | – | – | – | – | – | – | – | – | – | – |
| O=C(CCCCCCC(=O)N1C/C=C/CCOc2cccc(c2)-c2ccnc(n2)Nc2cccc(c2)C1)NO | 4.79 µM | 1.26 µM | 0.558 µM | – | – | – | 5.89 µM | 0.31 µM | – | – | – | – | – | 5.25 µM | 6.73 µM | – | – | – |
| O=C(CCCCCN1C/C=C/COCc2cccc(c2)-c2ccnc(n2)Nc2cccc(c2)C1)NO | 2.09 µM | 0.288 µM | 0.594 µM | – | – | – | 0.52 µM | 0.123 µM | – | – | – | – | – | 0.68 µM | 2.3 µM | – | – | – |

Continued by falling GI50 (K562), values first:

| GI50 (K562) | IC50 [2] | IC50 [3] | GI50 (NCI-H460) | GI50 (MCF7) | GI50 (MDA-MB-435) | GI50 (MV4-11 [6]) | IC50 (Histone deacetylase) | inhibition [7] | inhibition [8] | Activity [9] | Activity (Tubulin (Homo sapiens)) | Structure (SMILES) | GI50 [1] | GI50 (HEL) | GI50 [4] | GI50 [5] | inhibition (MV4-11 [10]) | inhibition (MV4-11 [11]) |
| --- | --- | --- | --- | --- | --- | --- | --- | --- | --- | --- | --- | --- | --- | --- | --- | --- | --- | --- |
| 2.02 µM | – | – | – | – | – | – | 0.355 µM | – | – | – | – | O=C(CCCCCCCC(=O)N1C/C=C/CCOc2cccc(c2)-c2ccnc(n2)Nc2cccc(c2)C1)NO | – | 6.26 µM | 1.95 µM | – | – | – |
| 1.83 µM | 0.218 µM | 0.392 µM | 1.42 µM | 1.07 µM | 1.88 µM | 0.37 µM | 0.158 µM | – | – | – | – | O=C(CCCCN1C/C=C/COCc2cccc(c2)-c2ccnc(n2)Nc2cccc(c2)C1)NO | 1.13 µM | 0.49 µM | 2.05 µM | 0.81 µM | – | – |
| 1.44 µM | 0.556 µM | 0.246 µM | 2.25 µM | 2.09 µM | 2.41 µM | 1.01 µM | 0.848 µM | – | – | – | – | O=C(CCCCC(=O)N1C/C=C/CCOc2cccc(c2)-c2ccnc(n2)Nc2cccc(c2)C1)NO | 1.52 µM | 2.11 µM | 1.27 µM | 1.59 µM | – | – |
| 1.23 µM | 0.042 µM | 0.17 µM | – | – | – | 0.66 µM | – | – | – | – | – | CN1C/C=C/CCOc2cccc(c2)-c2ccnc(n2)Nc2cccc(c2)C1 [ZOTIRACICLIB] | – | 0.79 µM | 1.13 µM | – | – | – |
| 1.02 µM | 0.087 µM | 0.686 µM | 1.07 µM | 0.95 µM | 1.77 µM | 0.27 µM | 0.087 µM | Active | Dose-dependent effect | Dose-dependent effect | Dose-dependent effect | O=C(CCCCCCN1C/C=C/CCOc2cccc(c2)-c2ccnc(n2)Nc2cccc(c2)C1)NO | 1.22 µM | 0.34 µM | 1.03 µM | 0.82 µM | Dose-dependent effect | Dose-dependent effect |
| 0.94 µM | 0.217 µM | 0.613 µM | 1.19 µM | 1.13 µM | 1.5 µM | 0.32 µM | 0.159 µM | – | – | – | – | O=C(CCCCCCN1C/C=C/COCc2cccc(c2)-c2ccnc(n2)Nc2cccc(c2)C1)NO | 1.42 µM | 0.7 µM | 0.9 µM | 0.9 µM | – | – |

Reference: ChEMBL document CHEMBL3414525, “Macrocyclic compounds as anti-cancer agents: design and synthesis of multi-acting inhibitors against HDAC, FLT3 and JAK2” (Eur J Med Chem, 2015)
